Rows were chosen to be rich in hits. Some 1.2% of all compounds tested hit in one or more screens of this group.
AF4-AF9 inh: blocks AF4 peptide binding to human AF9 | P42568 | inhibition, % at 10 µM | AlphaScreen, biotin-AF4 peptide binding to FLAG-AF9 | AID 651704 | hit rate 0.47% among 350,000;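 active = every replicate reaching a set inhibition limit, whatever the replicate mean, cut at about 25% in these data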;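 also: 0% = plate neutral control median and 100% = total signal loss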
RAD52 anneal inh: inhibitors of human RAD52 DNA annealing; P43351; recombinant RAD52 DNA annealing, FRET fluorescence; inhibition, % at 18.7 µM; hit rate 0.46% among 360,000; AID 651710;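 active = every replicate showing at least 50% inhibition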
Target sequence (P43351 whole entry, looked up): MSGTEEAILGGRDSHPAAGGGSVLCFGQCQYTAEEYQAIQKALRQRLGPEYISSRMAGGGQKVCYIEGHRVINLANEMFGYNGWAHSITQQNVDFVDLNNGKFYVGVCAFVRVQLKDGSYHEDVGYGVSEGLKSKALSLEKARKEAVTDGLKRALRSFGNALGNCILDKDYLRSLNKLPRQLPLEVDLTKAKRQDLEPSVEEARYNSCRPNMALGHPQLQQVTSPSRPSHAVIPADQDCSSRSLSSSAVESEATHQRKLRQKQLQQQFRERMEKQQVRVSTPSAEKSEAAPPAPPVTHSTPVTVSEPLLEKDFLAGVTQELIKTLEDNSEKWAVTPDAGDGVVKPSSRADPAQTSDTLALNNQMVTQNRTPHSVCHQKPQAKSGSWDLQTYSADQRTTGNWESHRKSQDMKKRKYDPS
FN deposition inh: fibronectin deposition inhibition; AH1F fibroblasts, Alexa488-fibronectin deposition fluorescence, overnight; inhibition, % at 12.6 µM; hit rate 0.086% among 350,000;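 active = mean inhibition across replicates of 30% or more, regardless of how many single replicates reach that level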;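 also: positive control wells lacked labelled fibronectin entirely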
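Assay system: AH1F fibroblasts / Quantity: 10000 cells per well / Medium: DMEM plus 2% serum, read in PBS / Reagent: labelled fibronectin 24 nM / Dosing: single dose, pinned / Times: 1 h cell attachment, overnight exposure to compound and label / Signal: fluorescence, ex 485 nm, em 525 nm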
NSD2 inh: blocks human histone methyltransferase NSD2. inhibition, % at 12.5 µM. AID 743445. NSD2 peptide methylation, AlphaScreen, 120 min. hit rate 0.54% among 310,000; in the data active = inhibition above about 50%
RAD54 branch: blocks human RAD54 Holliday junction branch migration. FAM/BHQ fluorescence. hit rate 0.14% among 360,000. Q92698. inhibition, % at 10.4 µM. AID 602329;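 active = mean normalized replicate activity at least 40 and at least half of replicates scoring 40 or more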;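 also: 0% = median of neutral control wells and 100% = median of positive control wells; inhibitors cause a drop in the FAM fluorescence signal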
N-glyco inh: blocks N-linked glycosylation in D54 reporter cells. reporter increase, % at 12.5 µM. hit rate 0.23% among 360,000. D54 ERlucT glycosylation luciferase reporter, 24 h; percent of 100 nM tunicamycin response;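 active = mean luciferase reporter signal, scaled so untreated is 0 and the glycosylation-blocking control 100, at or above a set limit in every replicate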;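 also: luciferase carries N-glycosylation sites so blocking glycosylation raises the light; 0% = median of neutral control wells and 100% = median of 100 nM tunicamycin wells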
* = called active by the depositor.

CCOCCCNC(=O)c1cc2c(-c3ccc(Cl)cc3)nn(C)c2s1 was read as AF4-AF9 inh 1, RAD52 anneal inh -21, FN deposition inh 5, RAD54 branch -2 and N-glyco inh 6.
For CN(C)c1ccc(CN(CC2CCCO2)C(=O)c2cc3ccccc3o2)cc1 (centres undefined) the results were AF4-AF9 inh 26*, RAD52 anneal inh -7, FN deposition inh -3, NSD2 inh 13, RAD54 branch -4 and N-glyco inh -3.
For COc1cc(/C=C2\CC/C(=C\c3cc(OC)c(O)c(OC)c3)C2=O)cc(OC)c1O the results were AF4-AF9 inh 14, RAD52 anneal inh -36, FN deposition inh 1, NSD2 inh 62* and N-glyco inh -1.
`Cn1c(NC(=O)C2CC2)cc(=O)n(C)c1=O` gave AF4-AF9 inh 49*, RAD52 anneal inh -7, FN deposition inh 2, RAD54 branch -14 and N-glyco inh 3.
Screening CC(C)NC(=O)Nc1ccc2c(c1)C(=O)N([C@H](C)CO)C[C@H](C)[C@@H](CN(C)S(=O)(=O)c1cn(C)cn1)OCCCC[C@@H](C)O2 returned AF4-AF9 inh -2, RAD52 anneal inh 3, FN deposition inh 3 and RAD54 branch 3.
For CN1c2ccc(C3=CCCCC3)cc2[C@H]2[C@H](CCN2C(=O)C2CCCCC2)[C@H]1CO the results were AF4-AF9 inh 26*, RAD52 anneal inh 19 and FN deposition inh -13.
Screening COc1ccc(NC(=O)CSc2nc3ccccc3c(=O)n2CCC(=O)N2CCCCC2)cc1 returned NSD2 inh 1, RAD54 branch 1 and N-glyco inh -2.
`O=C(/C=C/c1cccc(Cl)c1)c1ccc([N+](=O)[O-])o1` gave AF4-AF9 inh 1, RAD52 anneal inh -23, FN deposition inh 59*, RAD54 branch 7 and N-glyco inh -21.
CCc1ccc(S(=O)(=O)Nc2cc3c(cc2C)n(C)c(=O)n3C)cc1 was read as AF4-AF9 inh -3, RAD52 anneal inh -12, FN deposition inh 3, NSD2 inh -1, RAD54 branch 6 and N-glyco inh 46*.
`Cc1ccc(NC(=O)NCCN2CCCCC2)cc1Cl` gave AF4-AF9 inh 26*, RAD52 anneal inh 1, FN deposition inh 8, NSD2 inh 1, RAD54 branch -3 and N-glyco inh -1.
C[C@@H]1CN([C@@H](C)CO)C(=O)c2cccc(NC(=O)Nc3ccc(F)cc3)c2O[C@H]1CN(C)Cc1ccccc1 was read as AF4-AF9 inh -3, RAD52 anneal inh -7 and RAD54 branch -2.
For C[C@@H]1CN([C@@H](C)CO)C(=O)c2cc(NC(=O)CCC(F)(F)F)ccc2O[C@H]1CN(C)Cc1ccc(Oc2ccccc2)cc1 the results were AF4-AF9 inh 6, RAD52 anneal inh 5 and RAD54 branch 8.
Screening CC1(C)CC2(C)OC2C2(C1)N=NC(=Nc1ccccc1)O2 (centres undefined) returned NSD2 inh 17 and N-glyco inh 45*.
COc1ccc(C)cc1N/C(N)=N/c1nc(C)cc(C)n1 was read as AF4-AF9 inh -3, RAD52 anneal inh 18, NSD2 inh 34 and N-glyco inh -3.
Cc1c(C(=O)N2CCCC2)oc2c1-c1nn(CC(=O)NCCCOC(C)C)cc1CC2 was read as AF4-AF9 inh 0, RAD52 anneal inh -11, FN deposition inh 6, NSD2 inh 138* and N-glyco inh 0.
COc1ccc2c3c([nH]c2c1)[C@@H](CO)N(C(C)=O)CC31CCN(Cc2cc(-c3ccccc3)on2)CC1 was read as AF4-AF9 inh 36*, RAD52 anneal inh 12 and FN deposition inh 12.
For CCCNC(=O)[C@@H]1[C@@H](CO)[C@@H]2Cn3c(ccc(-c4ccccc4F)c3=O)[C@@H]2N1C(=O)CC the results were AF4-AF9 inh -1, RAD52 anneal inh 5 and RAD54 branch -10.
`COc1ccccc1NC(=O)N1CCCCN2[C@@H](CO)[C@@H](c3ccc(C#CC4CC4)cc3)[C@@H]2C1` gave AF4-AF9 inh 13 and RAD52 anneal inh -4.
`Cn1c(=O)n(C)c2cc(S(=O)(=O)Nc3ccccc3)ccc21` gave AF4-AF9 inh -4, RAD52 anneal inh 6, FN deposition inh 1, NSD2 inh 1 and N-glyco inh 6.
For CCc1c(C)nc(Nc2nc(C)c3cc(OC)ccc3n2)[nH]c1=O the results were NSD2 inh -3, RAD54 branch 8 and N-glyco inh 13.
